From ChEMBL document CHEMBL1123006, “Synthesis and cytotoxic activity of hydroxylated derivatives of olivacine in relation with their biotransformation” (1985)

Assays:
[1] = system: L1210; assay: Antitumor activity against L1210 leukemia cells expressed as dose concentration that reduces number of cells by 50% after 48 hrs exposure to drug.; format: functional; conditions: Mus musculus, L1210, 48 h; read-out: ID50 (the source's name)
Method in brief: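 L1210 leukemia cells grown in vitro with drug for 48 h; cell number counted against untreated control; ID50 taken as the concentration cutting cell number by 50%.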

[2] = system: Mus musculus; assay: Cytotoxicity against L1210 leukemia cells administered through intraperitoneal route in mice; format: functional
[3] = system: Mus musculus; assay: Highest nonlethal dose against mice administered through intraperitoneal route; format: functional
[4] = organism: Rattus norvegicus; assay: Phenobarbital induced rat hepatic microsomal hydroxylation in vitro; format: functional; conditions: Liver
Method in brief: (§1)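 Liver microsomes from male Sprague–Dawley rats given phenobarbital 80 mg/kg/day ip in 0.9% NaCl for 3 days, killed 2 days after last dose. Microsomes 0.5 mg protein/mL in Tris-HCl 0.02 M pH 7.4 with 1.15% KCl; olivacine acetate at five levels, 5–50 µM; NADPH 1 mg/mL; 37 °C, 5 min. Butanol extract, HPLC; Km/Vmax by Lineweaver-Burk; two rats.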

[5] = organism: Rattus norvegicus; assay: Non induced rat hepatic microsomal hydroxylation in vitro; format: functional; conditions: Liver
Method in brief: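 Liver microsomes from male Sprague–Dawley rats given only vehicle ip (sunflower oil or 0.9% NaCl). Microsomes 0.5 mg protein/mL in Tris-HCl 0.02 M pH 7.4 with 1.15% KCl; olivacine acetate at five levels, 5–50 µM; NADPH 1 mg/mL; 37 °C, 5 min. Butanol extract, HPLC; Km/Vmax by Lineweaver-Burk; two rats.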

[6] = system: L1210; assay: Antitumor efficiency against L1210 leukemia cells expressed as % increase in life span (ILS) 24 hrs after ip grafting (10e5 cells); format: functional, Mus musculus
Method in brief: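 DBA/2 mice given 10^5 L1210 cells intraperitoneally, then a single ip drug dose 24 h later. ILS = (median survival of treated − median survival of controls) / median survival of controls × 100.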

[7] = organism: Rattus norvegicus; assay: Benzo[a]pyrene induced rat hepatic microsomal hydroxylation in vitro; format: functional; conditions: Liver
Method in brief: as §1, with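 “given benzo[a]pyrene 20” for “given phenobarbital 80”, “in sunflower oil” for “in 0.9% NaCl”, “for 2” for “for 3”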

Compound | IC50 [1] | LD0 [2] | LD0 [3] | Km [4] | Vmax [4] | Km [5] | Vmax [5] | ILS [6] | Km [7] | Vmax [7]
Cc1c2ccncc2c(C)c2c1[nH]c1ccccc12 [ELLIPTECINE] | 990 nM | 50 mg/kg | – | – | – | – | – | – | – | –
Cc1nccc2c(C)c3[nH]c4ccc(O)cc4c3cc12 | 60 nM | – | 50 mg/kg | 40 µM | 1.28 nM/min | 25 µM | 0.58 nM/min | 39% | 22.2 µM | 7.14 nM/min
Cc1nccc2c(C)c3[nH]c4ccccc4c3cc12 | 2030 nM | 250 mg/kg | – | – | – | – | – | 35% | – | –
Cc1nccc2c(C)c3[nH]c4c(O)cccc4c3cc12 | 12800 nM | – | – | 41.4 µM | – | 29.4 µM | – | – | 29 µM | –
